Assay [1] has as its target Myosin light chain kinase, smooth muscle (Homo sapiens) (UniProt Q15746). Description: Inhibition of smooth muscle MLCK assessed as residual activity at 10 uM by Cherenkov counting relative to control in presence of 50 uM ATP. The gist of the method: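 Single-concentration profiling at 10 μM in a 78-kinase panel. Kinase activity is expressed as a percentage of control assays run without compound.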

Assay [2] concerns the target Cyclin-dependent kinase 2/cyclin A (Homo sapiens) (UniProt P24941+P20248+P78396). Description: Inhibition of CDK2/cyclin A assessed as residual activity at 10 uM by Cherenkov counting relative to control in presence of 20 uM ATP. It is filed as protein-complex assay. The gist of the method:
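Single-point profiling at 10 µM in a panel of 78 protein kinases. Kinase activity is expressed as a percentage relative to control assays without compound.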

Assay [3] concerns the target Serine/threonine-protein kinase Nek6 (Homo sapiens) (UniProt Q9HC98). Description: Inhibition of NEK6 assessed as residual activity at 10 uM by Cherenkov counting relative to control in presence of 50 uM ATP.
Assay [4] addresses T1, Inhibitor of nuclear factor kappa-B kinase subunit epsilon (Homo sapiens) (UniProt Q14164).
T1 sequence (whole entry): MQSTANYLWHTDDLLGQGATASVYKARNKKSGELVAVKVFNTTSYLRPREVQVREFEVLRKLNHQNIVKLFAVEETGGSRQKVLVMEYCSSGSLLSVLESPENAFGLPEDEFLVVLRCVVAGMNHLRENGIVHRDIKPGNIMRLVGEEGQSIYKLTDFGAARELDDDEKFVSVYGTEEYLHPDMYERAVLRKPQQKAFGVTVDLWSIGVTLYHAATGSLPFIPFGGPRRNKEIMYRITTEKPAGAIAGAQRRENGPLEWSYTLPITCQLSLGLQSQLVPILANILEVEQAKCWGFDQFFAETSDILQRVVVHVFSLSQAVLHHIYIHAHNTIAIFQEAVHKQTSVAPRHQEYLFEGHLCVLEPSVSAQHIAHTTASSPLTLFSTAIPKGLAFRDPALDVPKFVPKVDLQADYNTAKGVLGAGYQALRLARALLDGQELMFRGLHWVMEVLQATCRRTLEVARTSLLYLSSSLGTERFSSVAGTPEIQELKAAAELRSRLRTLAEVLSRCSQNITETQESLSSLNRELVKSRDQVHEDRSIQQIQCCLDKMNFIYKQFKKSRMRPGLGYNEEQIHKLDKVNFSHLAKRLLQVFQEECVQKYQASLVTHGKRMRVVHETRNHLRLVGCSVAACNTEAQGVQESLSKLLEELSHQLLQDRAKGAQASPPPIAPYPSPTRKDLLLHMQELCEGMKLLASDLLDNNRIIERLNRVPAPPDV
Description: Inhibition of IKKepsilon assessed as residual activity at 10 uM by Cherenkov counting relative to control in presence of 50 uM ATP.

Assay [5] concerns the target Mitogen-activated protein kinase 9 (Homo sapiens) (UniProt P45984). The assay can be described thus: Inhibition of JNK2 assessed as residual activity at 0.1 uM by Cherenkov counting relative to control in presence of 20 uM ATP. The gist of the method:
(§1)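 Single-concentration selectivity screen at 0.1 μM against a panel of 76 protein kinases. Each kinase was run at an ATP level approximating its Km for ATP. Output is mean residual activity as % of the control assay without compound, n = 3 ± SD.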

Assay [6] concerns the target T2, Protein kinase C zeta type (Homo sapiens) (UniProt Q05513).
T2 sequence (whole entry): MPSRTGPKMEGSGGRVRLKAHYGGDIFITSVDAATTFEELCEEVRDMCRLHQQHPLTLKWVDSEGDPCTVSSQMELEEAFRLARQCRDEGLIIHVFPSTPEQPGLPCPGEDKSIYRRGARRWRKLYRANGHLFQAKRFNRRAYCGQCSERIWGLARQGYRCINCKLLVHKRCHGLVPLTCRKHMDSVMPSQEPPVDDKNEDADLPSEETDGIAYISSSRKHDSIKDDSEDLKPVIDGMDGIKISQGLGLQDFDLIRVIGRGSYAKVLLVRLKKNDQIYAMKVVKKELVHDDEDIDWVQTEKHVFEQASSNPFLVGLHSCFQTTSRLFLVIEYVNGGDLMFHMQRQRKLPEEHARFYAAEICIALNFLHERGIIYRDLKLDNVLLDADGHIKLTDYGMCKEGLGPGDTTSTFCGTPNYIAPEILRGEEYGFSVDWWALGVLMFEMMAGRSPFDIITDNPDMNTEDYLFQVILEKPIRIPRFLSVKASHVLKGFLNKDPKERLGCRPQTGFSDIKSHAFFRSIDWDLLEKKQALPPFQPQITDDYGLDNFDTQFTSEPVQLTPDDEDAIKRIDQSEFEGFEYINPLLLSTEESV
Description: Inhibition of PKCzeta assessed as residual activity at 0.1 uM by Cherenkov counting relative to control in presence of 5 uM ATP. The gist of the method: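 Single-concentration screen at 0.1 μM in a 76-kinase panel. ATP for each kinase was set near its Km for ATP. Residual activity is given as a percentage of control assays without compound, mean of n = 3 ± SD.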

A short description of assay [7]: Inhibition of AMPK assessed as residual activity at 0.1 uM by Cherenkov counting relative to control in presence of 50 uM ATP. The procedure, abridged:
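Single-concentration screen at 0.1 µM across a panel of 76 protein kinases. Each kinase was run at an ATP concentration approximating its ATP Km. Results are % mean residual activity versus control assays without compound (n = 3 ± SD).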

For assay [8], the target named is Serine/threonine-protein kinase pim-1 (Homo sapiens) (UniProt P11309). Description: Inhibition of PIM1 assessed as residual activity at 0.1 uM by Cherenkov counting relative to control in presence of 20 uM ATP. The gist of the method: as §1
Chain of Serine/threonine-protein kinase pim-1 (Homo sapiens) (P11309 whole entry, looked up): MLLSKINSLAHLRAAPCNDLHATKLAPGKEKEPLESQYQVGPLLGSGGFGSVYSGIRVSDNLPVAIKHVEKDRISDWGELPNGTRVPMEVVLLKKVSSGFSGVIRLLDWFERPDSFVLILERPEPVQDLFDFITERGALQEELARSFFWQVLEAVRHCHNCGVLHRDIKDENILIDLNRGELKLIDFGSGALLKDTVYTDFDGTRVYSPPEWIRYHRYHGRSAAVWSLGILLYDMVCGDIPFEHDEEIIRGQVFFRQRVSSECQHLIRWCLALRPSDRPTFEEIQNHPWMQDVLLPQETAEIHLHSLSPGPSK
Assay [9] deals with T3, Serine/threonine-protein kinase 3 (Homo sapiens) (UniProt Q13188).
T3 sequence (whole entry): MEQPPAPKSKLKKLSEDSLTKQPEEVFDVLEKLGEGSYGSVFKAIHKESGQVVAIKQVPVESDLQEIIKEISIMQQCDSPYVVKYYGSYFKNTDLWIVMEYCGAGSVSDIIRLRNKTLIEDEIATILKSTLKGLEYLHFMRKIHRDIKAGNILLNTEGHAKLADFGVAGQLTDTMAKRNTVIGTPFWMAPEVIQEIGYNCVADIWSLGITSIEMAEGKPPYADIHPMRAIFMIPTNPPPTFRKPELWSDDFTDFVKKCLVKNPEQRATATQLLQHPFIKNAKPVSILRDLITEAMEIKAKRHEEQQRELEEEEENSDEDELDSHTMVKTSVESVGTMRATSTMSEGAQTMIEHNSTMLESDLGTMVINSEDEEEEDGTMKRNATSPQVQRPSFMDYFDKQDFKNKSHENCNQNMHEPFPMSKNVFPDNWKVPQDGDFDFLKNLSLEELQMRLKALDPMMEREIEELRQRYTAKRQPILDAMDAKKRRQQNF
The assay can be described thus: Inhibition of MST2 assessed as residual activity at 0.1 uM by Cherenkov counting relative to control in presence of 20 uM ATP. The gist of the method: as §1

Assay [10] addresses Serine/threonine-protein kinase PAK 6 (Homo sapiens) (UniProt Q9NQU5). The assay can be described thus: Inhibition of PAK6 assessed as residual activity at 0.1 uM by Cherenkov counting relative to control in presence of 20 uM ATP. The gist of the method: as §1

Chain of Mitogen-activated protein kinase 9 (Homo sapiens) (P45984 whole entry, looked up): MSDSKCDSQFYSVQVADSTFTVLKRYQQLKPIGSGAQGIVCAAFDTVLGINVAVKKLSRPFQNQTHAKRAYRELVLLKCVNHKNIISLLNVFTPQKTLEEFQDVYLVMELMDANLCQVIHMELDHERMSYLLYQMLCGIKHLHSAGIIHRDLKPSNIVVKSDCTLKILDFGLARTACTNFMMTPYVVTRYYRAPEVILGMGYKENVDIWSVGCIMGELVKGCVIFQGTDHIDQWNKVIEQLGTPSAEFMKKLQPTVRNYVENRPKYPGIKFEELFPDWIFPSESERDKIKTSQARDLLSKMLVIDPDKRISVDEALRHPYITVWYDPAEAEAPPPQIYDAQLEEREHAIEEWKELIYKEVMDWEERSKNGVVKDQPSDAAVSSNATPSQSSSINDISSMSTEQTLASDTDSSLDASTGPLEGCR
Chain of Serine/threonine-protein kinase PAK 6 (Homo sapiens) (Q9NQU5 whole entry, looked up): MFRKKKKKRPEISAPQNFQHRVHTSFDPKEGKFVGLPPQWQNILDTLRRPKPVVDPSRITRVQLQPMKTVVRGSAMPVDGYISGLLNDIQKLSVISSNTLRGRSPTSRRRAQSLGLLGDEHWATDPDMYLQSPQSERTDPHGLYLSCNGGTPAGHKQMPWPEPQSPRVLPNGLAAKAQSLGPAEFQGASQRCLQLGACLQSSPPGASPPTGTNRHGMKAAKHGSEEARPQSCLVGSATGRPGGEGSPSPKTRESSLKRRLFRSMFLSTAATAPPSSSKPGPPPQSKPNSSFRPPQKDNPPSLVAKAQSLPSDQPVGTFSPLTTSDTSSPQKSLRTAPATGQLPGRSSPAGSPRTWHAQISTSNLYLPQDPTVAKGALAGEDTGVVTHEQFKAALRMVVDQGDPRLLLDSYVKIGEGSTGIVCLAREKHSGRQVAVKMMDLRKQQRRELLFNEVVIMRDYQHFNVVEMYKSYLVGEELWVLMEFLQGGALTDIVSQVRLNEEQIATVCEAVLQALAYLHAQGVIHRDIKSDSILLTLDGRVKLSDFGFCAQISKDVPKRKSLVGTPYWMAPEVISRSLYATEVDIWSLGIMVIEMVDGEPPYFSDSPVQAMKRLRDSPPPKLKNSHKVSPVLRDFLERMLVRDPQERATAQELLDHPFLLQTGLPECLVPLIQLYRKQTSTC
Chain of Myosin light chain kinase, smooth muscle (Homo sapiens) (Q15746 whole entry): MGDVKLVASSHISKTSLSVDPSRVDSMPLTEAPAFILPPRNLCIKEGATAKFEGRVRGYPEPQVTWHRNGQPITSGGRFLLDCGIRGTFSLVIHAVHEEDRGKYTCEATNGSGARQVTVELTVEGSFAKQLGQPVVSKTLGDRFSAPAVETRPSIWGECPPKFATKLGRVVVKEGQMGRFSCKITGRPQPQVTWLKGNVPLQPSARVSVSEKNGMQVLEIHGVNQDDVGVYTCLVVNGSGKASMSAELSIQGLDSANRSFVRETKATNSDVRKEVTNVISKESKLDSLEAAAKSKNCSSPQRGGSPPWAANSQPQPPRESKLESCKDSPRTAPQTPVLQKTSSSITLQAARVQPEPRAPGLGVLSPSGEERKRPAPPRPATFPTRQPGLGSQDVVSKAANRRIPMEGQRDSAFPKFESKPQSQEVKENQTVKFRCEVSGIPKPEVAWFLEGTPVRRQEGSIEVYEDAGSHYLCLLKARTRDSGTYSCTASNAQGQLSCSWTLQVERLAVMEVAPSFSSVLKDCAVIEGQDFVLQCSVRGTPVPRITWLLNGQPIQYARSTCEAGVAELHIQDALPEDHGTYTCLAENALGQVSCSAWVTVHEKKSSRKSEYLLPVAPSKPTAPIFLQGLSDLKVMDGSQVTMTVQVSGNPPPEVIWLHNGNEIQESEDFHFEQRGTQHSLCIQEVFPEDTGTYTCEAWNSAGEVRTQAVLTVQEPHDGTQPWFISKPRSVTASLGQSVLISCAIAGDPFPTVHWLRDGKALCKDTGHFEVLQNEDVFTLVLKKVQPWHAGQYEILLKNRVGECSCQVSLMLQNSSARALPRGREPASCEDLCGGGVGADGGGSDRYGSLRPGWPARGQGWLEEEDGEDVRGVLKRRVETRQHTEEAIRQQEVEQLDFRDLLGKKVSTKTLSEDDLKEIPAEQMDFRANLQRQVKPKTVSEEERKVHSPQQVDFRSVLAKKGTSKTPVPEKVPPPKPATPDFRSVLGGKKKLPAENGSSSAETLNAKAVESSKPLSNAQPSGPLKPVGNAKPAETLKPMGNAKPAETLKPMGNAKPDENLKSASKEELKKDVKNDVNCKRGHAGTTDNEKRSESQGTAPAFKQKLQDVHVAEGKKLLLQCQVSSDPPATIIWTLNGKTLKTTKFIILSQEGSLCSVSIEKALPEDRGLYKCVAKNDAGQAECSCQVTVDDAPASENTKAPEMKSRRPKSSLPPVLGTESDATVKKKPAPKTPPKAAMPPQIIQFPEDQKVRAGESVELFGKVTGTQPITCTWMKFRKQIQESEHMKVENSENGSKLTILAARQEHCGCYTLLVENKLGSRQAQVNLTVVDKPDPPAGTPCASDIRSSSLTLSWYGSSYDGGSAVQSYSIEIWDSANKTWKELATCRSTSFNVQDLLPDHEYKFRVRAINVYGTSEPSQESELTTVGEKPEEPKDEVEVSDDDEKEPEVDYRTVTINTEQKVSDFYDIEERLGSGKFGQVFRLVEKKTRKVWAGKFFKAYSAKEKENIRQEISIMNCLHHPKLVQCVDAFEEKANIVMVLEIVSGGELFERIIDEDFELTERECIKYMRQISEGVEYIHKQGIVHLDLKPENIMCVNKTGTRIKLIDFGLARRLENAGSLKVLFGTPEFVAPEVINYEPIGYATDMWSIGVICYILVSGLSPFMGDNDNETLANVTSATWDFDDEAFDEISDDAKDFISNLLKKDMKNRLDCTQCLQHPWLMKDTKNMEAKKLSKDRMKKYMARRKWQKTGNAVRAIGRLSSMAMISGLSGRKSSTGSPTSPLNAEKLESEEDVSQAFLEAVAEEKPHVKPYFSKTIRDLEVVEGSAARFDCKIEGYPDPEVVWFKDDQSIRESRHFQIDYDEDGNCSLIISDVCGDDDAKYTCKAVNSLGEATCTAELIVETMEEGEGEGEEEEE
Chain of Serine/threonine-protein kinase Nek6 (Homo sapiens) (Q9HC98 whole entry): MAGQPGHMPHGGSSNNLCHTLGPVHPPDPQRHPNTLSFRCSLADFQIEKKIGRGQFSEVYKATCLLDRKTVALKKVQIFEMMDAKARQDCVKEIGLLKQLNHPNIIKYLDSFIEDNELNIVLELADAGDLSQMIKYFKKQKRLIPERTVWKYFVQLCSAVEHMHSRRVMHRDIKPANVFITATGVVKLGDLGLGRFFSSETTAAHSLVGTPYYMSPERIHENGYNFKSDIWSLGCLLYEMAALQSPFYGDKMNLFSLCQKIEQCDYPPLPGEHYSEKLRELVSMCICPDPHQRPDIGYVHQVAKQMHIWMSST

As to `CC(C)c1noc(-c2ccc(F)cc2)c1-c1ccncc1`, the Activity in [1] was found to be 110%; in [2], 98%; in [3], 108%; in [4], 71%.
`CC(C)c1onc(-c2ccc(F)cc2)c1-c1ccncc1`: the Activity in assay [1] came out at 99%; in assay [2], 96%; in assay [3] it was 112%; in [4], 81%.
Regarding `COc1ccc(/C=C/C(=O)Nc2cc(-c3[nH]c([S+](C)[O-])nc3-c3ccc(F)cc3)ccn2)c(OC)c1` (stereo not given), the Activity worked out at 12% in [5]; 83% in assay [6]; 99% in assay [7]; 109% in [8]; 112% in [9]; 84% in assay [10].
In the case of `COc1ccc(/C=C/C(=O)Nc2cc(-c3[nH]c(SC)nc3-c3ccc(F)cc3)ccn2)c(OC)c1`, the Activity stood at 31% in assay [5]; 79% in assay [6]; 92% in [7]; 98% in assay [8]; 97% in assay [9]; 76% in assay [10].

The record behind these values is ChEMBL document CHEMBL1155278, “3,4-Diaryl-isoxazoles and -imidazoles as potent dual inhibitors of p38alpha mitogen activated protein kinase and casein kinase 1delta” (J Med Chem, 2009).
